Source: PubChem
NRP1-CendR mod: modulators of CendR peptide binding to human neuropilin-1 | O14786 | FAM-RPARPAR peptide binding to NRP-1, fluorescence polarization | inhibition, % at 25 µM | 360,000 tested, 0.85% active;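 active means inhibition or corrected inhibition above about 18%, plus a signal ratio from 0.5 to 1.5, limit read from the data, passing the limit was not always enough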
MEX-5 binding: C. elegans MEX-5 TCR-2 RNA binding activity; activity score (negative = inhibition of binding), % at 10 µM; 300,000 tested, 0.38% active; Q9XUB2; MEX-5/FITC-TCR2 RNA binding, fluorescence polarization; hits give low values;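 active means inhibition past about -25% in most replicates, and total fluorescence under double the plate's negative control median, limit read from the data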
Target sequence (Q9XUB2 whole entry, looked up): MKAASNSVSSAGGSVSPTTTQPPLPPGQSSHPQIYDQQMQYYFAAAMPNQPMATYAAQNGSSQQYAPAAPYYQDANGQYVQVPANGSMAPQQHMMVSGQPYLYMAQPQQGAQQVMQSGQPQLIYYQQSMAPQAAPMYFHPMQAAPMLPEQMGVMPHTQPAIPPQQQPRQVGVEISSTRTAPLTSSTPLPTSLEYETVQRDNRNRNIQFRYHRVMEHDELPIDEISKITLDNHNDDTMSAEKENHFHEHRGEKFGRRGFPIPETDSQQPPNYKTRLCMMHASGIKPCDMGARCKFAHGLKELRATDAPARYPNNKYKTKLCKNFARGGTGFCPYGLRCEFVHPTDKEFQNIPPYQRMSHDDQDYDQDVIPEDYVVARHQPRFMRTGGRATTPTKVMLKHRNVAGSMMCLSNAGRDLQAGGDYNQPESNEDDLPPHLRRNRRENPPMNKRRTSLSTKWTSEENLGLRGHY
DNA FID counter: counter-screen for HCV NS3 helicase inhibitors: DNA intercalator displacement; DNA fluorescent intercalator displacement, fluorescence; inhibition, % at 7.9 µM; 290,000 tested, 0.17% active; AID 1845; in the data active means inhibition above about 37%;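 further: higher means more ethidium bromide displaced from hairpin DNA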
core dimer inh: HCV core protein dimerization inhibition; inhibition, % at 5 µM; TR-FRET GST/Flag-core106 dimerization, 1536-well; 300,000 tested, 0.33% active;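 active means inhibition above the mean of all tested compounds plus 3 SD, set per screening campaign, cut at about 45% in these data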
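Material: GST/Flag-tagged HCV core106 proteins. Incubation: 4 h, 22.5 °C incubation. Read-out basis: inhibition (%) from 671 over 617 nm ratio. Measured by: TR-FRET, excitation 340 nm, emission 617 and 671 nm.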
A number is an active result; - = inactive; . = no result given; ! = not confirmed by another sample. Shown are actives, neighbours in structure and some others; about 1.5% of the full set was active somewhere.

SMILES	NRP1-CendR mod	MEX-5 binding	DNA FID counter	core dimer inh
Nc1c(OS(=O)(=O)c2ccccc2)cccc1OS(=O)(=O)c1ccccc1	-	.	.	.
O=C(C(=O)N1CCN(c2ccccc2)CC1)c1ccncc1	-	.	.	.
COc1ccccc1C(=O)Nc1ccnn1C1CCN(C(C)CSC)CC1 (stereo unspecified)	-	-26	-	-
COc1ccc([C@H]2C[C@H](n3cc(COC(=O)c4ccccc4)nn3)[C@@H](O)CN2Cc2cccs2)cc1	-	.	.	.
COc1cc(NCCCNC(C)C)c2nccc(C)c2c1	26.0	.	.	.
CSc1ccc(Cn2c(C)c(C(=O)NCc3ccc4c(c3)OCCO4)sc2=O)cc1	-	.	.	.
O=C(C(=O)N1CCN(C(=O)OCc2ccccc2)CC1)c1cccnc1	-	.	.	.
CCOc1cc(CNCc2ccccc2)ccc1OCc1ccc(Cl)cc1	-	-	45.8	-
COc1ccc(-c2cc(-c3ccc(OC)cc3)c(C#N)c(SC)n2)cc1	-	-	-	75
COc1ccc2nc(C)cc(Nc3ccc(N4CCOCC4)cc3)c2c1	-	-	-	-
CCOC(=O)C1=C2NC(=O)c3ccccc3N2C(=O)C1	-	-31.2	-	-
CNC(=O)OCc1ncn(-c2ccccc2)c1COC(=O)NC	-	.	.	.
CCOC(=O)[C@]12CCCC=C1N(CCC1=CCCCC1)C(=O)[C@H](CC(=O)N1CCN(C(=O)C3CC3)CC1)C2	-	.	.	.
COC(=O)c1ccc(Cn2c(C)c(C(=O)NCc3ccc(Cl)c(Cl)c3)sc2=O)o1	-	.	.	.
COc1ccc(C(O)c2nc(-c3cncnc3)cs2)cc1 (stereo unspecified)	-	.	.	.
COc1cccc(CNc2nc3cc(-c4ccc(OC)cc4C)sc3c(=O)n2C)c1	25	.	.	.
COc1ccccc1CNC(=O)COC(=O)c1cc(-c2ccco2)nc2ccccc12	-	-	-	68.8
CN(C)/C=C/C(=O)/C=C/c1cn(-c2ncc(C(F)(F)F)cc2Cl)c2ccccc12	-	-	-	58
CCn1c(SC(C)C(=O)Nc2nccs2)nnc1-c1ccncc1 (stereo unspecified)	24	-	-	-
O=C(CNC(=O)c1cccc(S(=O)(=O)N2CCc3ccccc32)c1)Nc1ccc(F)c(F)c1F	-	.	.	.
COc1cc2c(C#N)c(N3CCCC3)nc(N)c2c(N)n1	30!	-	-	-
O=C(/C=C/[C@H]1O[C@@H](n2ccc(=O)[nH]c2=O)[C@H](O)[C@@H]1O)NCc1ccccc1	-	.	.	.
O=C(Cn1cccc1)Nc1ccc(OC(F)(F)F)cc1	-	-	-	-
O=c1cc(CN2CCN(c3ccccc3)CC2)nc2scc(-c3ccccc3)n12	-	-	-	46
O=C(Nc1nnc([C@@H]2C[C@H](O)[C@@H](CO)O2)s1)NC(c1ccccc1)c1ccccc1	-	.	.	.
SMILES	NRP1-CendR mod	MEX-5 binding	DNA FID counter	core dimer inh
O=C1CSC(c2cn(-c3ccccc3)nc2-c2cccs2)N1CC1CCCO1 (stereo unspecified)	32	-	-	-
CCOC(=O)C1(C)CCCN(C(=O)c2cc(C)oc2C)C1 (stereo unspecified)	-	.	.	.
O=c1cc(-c2cccc(F)c2)[nH]c2ccccc12	-	-	-	-
CN(Cc1ccccc1)C(=O)Cn1nnc(-c2ccccc2)c1COc1ccc2ccccc2c1	-	.	.	.
COc1ccc(NC2CCCN(C(=O)c3ccc4nccnc4c3)C2)cc1OC (stereo unspecified)	-	-	-	-
NC(=O)c1ccsc1N	.	-35	-	-
O=C(OCCN1C(=O)c2ccccc2C1=O)c1cc2ccccc2o1	-	-	-	-
COc1ccc(C(=O)c2cc(OC)c(OC)c(OC)c2)cc1OC	-	.	.	.
CCOC(=O)C1=C(CSc2nc3c(cc2C#N)CN(C)CC3)OC(N)=C(C#N)C1c1ccccc1 (stereo unspecified)	-	-	-	52
CCc1c(C(=O)NNC(=S)Nc2ccc(S(=O)(=O)Nc3ncccn3)cc2)csc1C	-	-48	-	-
CNC[C@@H]1OCc2ccccc2-c2c(n(C)c3ccccc23)C(=O)N([C@H](C)CO)C[C@H]1C	-	.	.	.
CCN(CC)c1ccc(C=C2C(=O)OC(C)(C(C)(C)C)OC2=O)cc1 (stereo unspecified)	-	-69	.	-
CC(C)C[C@@H](CSc1ccc(Br)cc1)N1CCN(C)CCC1=O	-	-	.	-
C(=N\Nc1nc2ccccc2[nH]1)/c1ccccn1	-	-42	-	.
CC1(C(=O)NS(=O)(=O)Cc2cccc(Cl)c2)CCN1C(=O)C/C=C/c1ccccc1 (stereo unspecified)	-	.	.	.
CC(C)CC(NS(=O)(=O)c1ccccc1S(=O)(=O)NC(CC(C)C)C(=O)O)C(=O)O (stereo unspecified)	26	-	-	-
O=C(NCc1ccco1)c1ccc(S(=O)(=O)N2CCOCC2)cc1	-	-	-	48
CCOC(=O)C1=C(C)NC(C)=C(C(=O)OCC)C1c1ccncc1	-	.	.	.
COc1cc(OC)c2ccc(=O)oc2c1C(CCN1CCCCC1)c1ccc(N(C)C)cc1 (stereo unspecified)	18	-	.	-
CN(C1=C(NC(=O)c2ccccc2)C(=O)c2ccccc2C1=O)C1CCS(=O)(=O)C1 (stereo unspecified)	45	-	-	-
Cc1ccc(N2C(=O)[C@@H]3[C@H](C2=O)C2CCCN2[C@@H]3C(=O)c2ccccc2)cc1 (stereo partly specified)	-	-	-	58
Cn1nnnc1Sc1ncnc2scc(-c3ccccc3)c12	-	-	-	65.2
O=S(=O)(O)c1cccc2c(N=Nc3ccc(O)c4ncccc34)cccc12	-	-92	-	-
N#CC(=C=[N-])C1=C(C#N)C(c2ccccc2F)C([n+]2ccccc2)C(O)(C2CC2)N1 (stereo unspecified)	-	-	-	52
O=[N+]([O-])c1ccc(NC(=S)NCc2ccc(F)cc2)cc1	-	-	-	-
SMILES	NRP1-CendR mod	MEX-5 binding	DNA FID counter	core dimer inh
Nc1nc(SCc2ccc(Cl)cc2Cl)c2ncn(C3OC(CO)C(O)C3O)c2n1 (stereo unspecified)	-	.	.	.
OC(c1cccc(CN2CCCCC2)c1)c1ncc(-c2cccc3ccccc23)[nH]1 (stereo unspecified)	-	.	.	.
COc1ccc(C(O)c2nc(-c3cc4ccccc4o3)cs2)cc1 (stereo unspecified)	-	.	.	.
COc1ccc(OC)c(S(=O)(=O)CC(=O)c2cc3ccc(OC)cc3oc2=O)c1	-	-	-	62
COc1ccc(C=C(C(C)=O)C(=O)c2ccccc2)cc1	-	.	.	.
NC(=O)C1CCCN(C(=O)CCCNC(=O)c2ccc(Cl)cc2)C1 (stereo unspecified)	28.2	-	-	-
C/C(=N\N1C(=O)c2ccccc2NC1c1ccco1)c1ccccc1O (stereo unspecified)	-	-	-	-
